Screening results (PubChem BioAssay)
S100A4 MyoIIA: blocks human S100A4 binding to myosin IIA peptide; S100A4/TAMRA-MyoIIA peptide fluorescence polarization; inhibition, % at 10.7 µM; 360,000 compounds, 0.14% hits; AID 652163;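 active means mean inhibition of at least 70% across replicates, with every replicate also reaching that level; inconclusive means mean inhibition reaches 70% but some replicates fall short; inactive means mean inhibition below 70%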
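Material: S100A4 monomer (human). Medium: Calcium-containing HEPES buffer, pH 7.2. Probe or stimulus: labelled myosin peptide probe, 5 nM. Compound dosing: one concentration per compound. Timing: polarization read 5 min after assay mix addition, stable 5–60 min. Benchmarks: DMSO as neutral control, TFP as positive control.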
DENV2 CPE rescue: DENV2-induced cell death inhibition; 350,000 compounds, 1.7% hits; CPE inhibition, % at 9.99 µM; DENV2-infected cells, cytopathic effect rescue, plate reader; in the data active means CPE inhibition above about 20%, passing the limit was not always enough; inconclusive means no clear call, values can overlap the other calls; tested in BHK-21 cells
XiGFP reactiv: X-chromosome reactivation activator. XiGFP mouse fibroblasts, % GFP-positive cells imaging, 3 d; cells co-treated with 5-aza-dC sensitizer; scaled so ellipticine positive control = 100%. activation, % at 7.58 µM. 360,000 compounds, 0.055% hits;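 active means mean normalized replicate activation at least 10% and every replicate at or above 10%; inconclusive means only one of the two criteria met; inactive means mean below 10% and not all replicates reach 10%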
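Material: SV40-immortalized XiGFP fibroblast cells, line 68-5-11 | Buffer or medium: DMEM containing 5-aza-dC | Dosing: One concentration, pinned | Times: 3 d treatment, 15 min room-temperature fixation | Controls: Ellipticine 6 µM positive control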
E-sel inducer: E-selectin induction on HUVECs. activation, % at 7.58 µM. 260,000 compounds, 0.37% hits. P16581. AID 686992. HUVEC E-selectin immunofluorescence imaging; normalized: neutral wells 0, TNF-alpha wells 100;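 active means mean E-selectin-positive cell signal at least 10% of the positive control, reached in at least 60% of replicates, without over 20% cell loss; inconclusive means no rule given, readout overlaps actives, possibly toxicity-flagged; inactive means the rest, including those meeting only one limit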
Target sequence (P16581 whole entry, looked up): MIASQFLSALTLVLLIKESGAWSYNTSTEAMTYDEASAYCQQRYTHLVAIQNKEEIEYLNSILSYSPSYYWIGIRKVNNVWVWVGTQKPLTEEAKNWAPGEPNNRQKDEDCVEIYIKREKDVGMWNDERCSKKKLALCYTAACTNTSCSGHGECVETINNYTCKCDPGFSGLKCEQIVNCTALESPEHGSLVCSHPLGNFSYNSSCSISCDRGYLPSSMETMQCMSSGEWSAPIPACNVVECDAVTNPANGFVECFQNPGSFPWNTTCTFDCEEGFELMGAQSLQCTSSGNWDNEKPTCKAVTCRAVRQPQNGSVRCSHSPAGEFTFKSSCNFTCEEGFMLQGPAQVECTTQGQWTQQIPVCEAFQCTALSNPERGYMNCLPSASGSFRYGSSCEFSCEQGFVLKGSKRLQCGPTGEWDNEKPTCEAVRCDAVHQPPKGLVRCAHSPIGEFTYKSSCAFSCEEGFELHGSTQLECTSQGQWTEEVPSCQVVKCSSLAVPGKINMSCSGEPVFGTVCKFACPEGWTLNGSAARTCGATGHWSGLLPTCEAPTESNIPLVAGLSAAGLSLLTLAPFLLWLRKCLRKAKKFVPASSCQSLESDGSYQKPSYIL
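Read-out: % PE-positive cells | Test system: HUVEC | Doses: One compound dose added by pin transfer | Buffer or medium: EGM-2 over gelatin coat | Signal: Immunofluorescence imaging | Benchmarks: TNF-alpha, DMSO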
Of the large screens only hits and unclear results are named; the others gave an inactive call. A selection: hits, their analogues and other compounds. The true share with any hit is near 2%.

COc1ccccc1-c1cn(CC[C@@H]2CC[C@H](NC(=O)Cc3ccccn3)[C@H](CO)O2)nn1	DENV2 CPE rescue 40
CCN1CCC(Nc2ccnc3cc(Cl)ccc23)CC1	none
CCCc1cn([C@H]2C[C@@H]3O[C@H](CO)CC[C@@H]3O[C@@H]2CCc2ccc(-c3ccc(OC)cc3)cc2)nn1	none (no result: XiGFP reactiv, E-sel inducer)
CCOC1=C2CN(S(=O)(=O)c3ccc(C)cc3)[C@H](c3ccc(CC)cc3)C[C@@H]2N(S(=O)(=O)c2ccc(C)cc2)[C@H](c2ccccc2)C1	DENV2 CPE rescue 94.9
CCOC(=O)c1ccc(NC(=O)c2nc[nH]c2C(=O)NC2CCN(C(=O)OC(C)(C)C)CC2)cc1	DENV2 CPE rescue 68
Cn1cnc(CCNC(=O)C[C@@H]2CC[C@@H]3[C@H](COC[C@@H](O)CN3C(=O)C3CCCC3)O2)c1	none
O=C1CCN(CCCc2ccccc2)CCN1[C@H](CO)c1ccccc1	none
CN1CCCCN2[C@H](CO)[C@@H](c3ccc(Br)cc3)[C@@H]2C1	none
COC(=O)c1oc2nc(C)cc(C)c2c1N	none (no result: S100A4 MyoIIA, DENV2 CPE rescue, XiGFP reactiv)
CC(=O)N(C)C[C@H]1Oc2cc(-c3ccccc3)ccc2S(=O)(=O)N([C@H](C)CO)C[C@H]1C	none
Cc1cc(=O)nc2c3ccccc3n(C(C)C(=O)NCCN3CCOCC3)n12 (stereo not drawn)	DENV2 CPE rescue 35.3 (no result: E-sel inducer)
Cc1ccc(NC(=O)c2ccc3c(c2)OCO3)cc1S(=O)(=O)N1CCOCC1	none (no result: E-sel inducer)
COc1ccc(C(C)(NC(C)=O)c2nc(-c3cccc(F)c3)cs2)cc1 (stereo not drawn)	DENV2 CPE rescue 29
C[C@@H]1CN([C@H](C)CO)S(=O)(=O)c2ccc(-c3ccccc3)cc2O[C@H]1CN(C)S(C)(=O)=O	E-sel inducer 58
COCC(=O)Nc1ccc2c(c1)[C@H]1C[C@H](CC(=O)NC3CCCC3)O[C@@H](CO)[C@H]1O2	none
C[C@H]1CN([C@@H](C)CO)C(=O)c2cc(-c3ccccc3F)cnc2O[C@H]1CN(C)C(=O)c1ccccn1	none
Cc1ccccc1CCN1CCCC(CN(C)C(=O)c2ccc3ncccc3c2)C1 (stereo not drawn)	E-sel inducer 68.3
Cc1noc(C)c1NC(=O)Nc1ccc2c(c1)C(=O)N([C@H](C)CO)C[C@@H](C)[C@H](CN(C)C(=O)Nc1ccccc1)OCCCC[C@@H](C)O2	none
CN(C)S(=O)(=O)c1cccc(C(=O)Nc2ccccc2C(=O)NC2CC2)c1	DENV2 CPE rescue 54
CC(C)NC(=O)Nc1ccc2c(c1)C(=O)N([C@H](C)CO)C[C@@H](C)[C@@H](CN(C)Cc1ccc(C(=O)O)cc1)OCCCC[C@H](C)O2	DENV2 CPE rescue 38.6
C[C@@H]1CN([C@H](C)CO)C(=O)c2cc(NC(=O)CCC(F)(F)F)ccc2O[C@@H](C)CCCCO[C@H]1CN(C)S(=O)(=O)c1ccc(F)cc1	none (no result: E-sel inducer)
Cc1ccc(NC(=O)C(=O)NCC2CCCN2S(=O)(=O)c2cccs2)cc1 (stereo not drawn)	DENV2 CPE rescue 37.8
C[C@H](CO)N1C[C@H](C)[C@@H](CN(C)C(=O)Nc2cccc3ccccc23)Oc2ccc(N(C)C)cc2C1=O	DENV2 CPE rescue 34.3
CC1C(=O)N(Cc2cn(CC3CCCCC3)nn2)CCS(=O)(=O)N1Cc1ccc(-c2ccc(Cl)c(Cl)c2)cc1 (stereo not drawn)	DENV2 CPE rescue 56.6
O=C(NC(=S)Nc1ccccn1)c1cncc(Br)c1	E-sel inducer 26.0
COc1cccc(CNC(=O)c2cc(S(=O)(=O)N3CCOCC3)cn2C)c1	XiGFP reactiv 22.7
CNC(=O)Oc1ccc2c(c1)[C@]1(C)CCN(C)C1N2C (stereo partly drawn)	E-sel inducer inconclusive
C[C@@H]1CCCCO[C@@H](CN(C)Cc2ccc(C(=O)O)cc2)[C@@H](C)CN([C@H](C)CO)C(=O)c2cc(NC(=O)C3CCCCC3)ccc2O1	DENV2 CPE rescue inconclusive
CN(C)S(=O)(=O)c1ccc(Cl)c(NC(=O)CSc2nc3c(cc2C#N)C(=O)CC(C)(C)C3)c1	DENV2 CPE rescue 30.8 (no result: E-sel inducer)
CCC(=O)N1CC[C@H]2[C@H](CO)Nc3ccc(-c4ccccc4)cc3[C@H]21	none
